The source made the active and inactive calls. The calls are words filed in the database; no cut-off is given here.
Columns and labels:
NCI-H2052 = assay: Antiproliferative activity against human NCI-H2052 cells assessed as cell growth inhibition incubated for 96 hrs by crystal violet staining; details: NCI-H2052, 96 h
SNU-16 = assay: Antiproliferative activity against human SNU-16 cells assessed as cell growth inhibition incubated for 96 hrs by MTS assay; format: functional, cell-based; details: SNU-16, 96 h
NCI-H2228 = assay: Antiproliferative activity against human NCI-H2228 cells assessed as cell growth inhibition incubated for 96 hrs by crystal violet staining; details: NCI-H2228, 96 h
OVCAR-8 = assay: Antiproliferative activity against human OVCAR-8 cells assessed as cell growth inhibition incubated for 96 hrs by crystal violet staining; details: OVCAR-8, 96 h
FaDu = assay: Antiproliferative activity against human FaDu cells assessed as cell growth inhibition incubated for 96 hrs by crystal violet staining
OCI-LY19 = assay: Antiproliferative activity against human OCILY19 cells assessed as cell growth inhibition incubated for 96 hrs by MTS assay; format: functional, cell-based; details: OCI-LY19, 96 h
[1] = Antiproliferative activity against human NCI-H2110 cells assessed as cell growth inhibition incubated for 96 hrs by crystal violet staining; details: NCI-H2110, 96 h
[2] = target: Mitogen-activated protein kinase 10 (Homo sapiens, UniProt P53779); assay: Binding affinity to JNK3 (unknown origin) assessed as dissociation constant
A2780cis = details: Homo sapiens, dose 2.5 mg/kg, route po, time 7.0 day
NCI-H23 = assay: Antiproliferative activity against human NCI-H23 cells assessed as cell growth inhibition incubated for 96 hrs by crystal violet staining; details: NCI-H23, 96 h
SK-MEL3 = assay: Antiproliferative activity against human SK-MEL3 cells assessed as cell growth inhibition incubated for 96 hrs by crystal violet staining; details: SK-MEL3, 96 h
Granta-519 = assay: Antiproliferative activity against human Granta-519 cells assessed as cell growth inhibition incubated for 96 hrs by MTS assay; format: functional, cell-based; details: Granta-519, 96 h
A549 = assay: Antiproliferative activity against human A549 cells assessed as cell growth inhibition incubated for 96 hrs by crystal violet staining; details: A549, 96 h
RPMI-7951 = assay: Antiproliferative activity against human RPMI-7951 cells assessed as cell growth inhibition incubated for 96 hrs by crystal violet staining; details: RPMI-7951, 96 h
[3] = Tmax in male Wistar rat plasma at 0.5 mg/kg, po measured after 24 hrs by LC/-MS/MS analysis; format: ADME, organism-based
Outline: (§1)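 Male Wistar rats given 0.5 mg/kg orally. Plasma collected from 8 min to 24 h, precipitated with ice-cold acetonitrile (1:5), and analysed by LC/MS-MS. Cmax and Tmax read directly from concentration–time profiles.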

IGROV-1 = assay: Antiproliferative activity against human IGROV-1 cells assessed as cell growth inhibition incubated for 96 hrs by crystal violet staining; details: IGROV-1, 96 h
LoVo = assay: Antiproliferative activity against human LoVo cells assessed as cell growth inhibition incubated for 96 hrs by crystal violet staining
[4] = Clearance in male Wistar rat blood at 0.5 mg/kg, iv measured after 24 hrs by LC/-MS/MS analysis; format: ADME, organism-based
A2780 = assay: Antiproliferative activity against human A2780 cells assessed as cell growth inhibition incubated for 96 hrs by crystal violet staining; details: A2780, 96 h
MIA PaCa-2 = assay: Antiproliferative activity against human MIA PaCa-2 cells assessed as cell growth inhibition incubated for 96 hrs by crystal violet staining; details: MIA PaCa-2, 96 h
HT-1376 = assay: Antiproliferative activity against human HT-1376 cells assessed as cell growth inhibition incubated for 96 hrs by MTS assay; format: functional, cell-based; details: HT-1376, 96 h
RD = assay: Antiproliferative activity against human RD cells assessed as cell growth inhibition incubated for 96 hrs by MTS assay; format: functional, cell-based
[5] = target: Phosphatidylinositol 5-phosphate 4-kinase type-2 gamma (Homo sapiens, UniProt Q8TBX8); assay: Binding affinity to PIP5K2C (unknown origin) assessed as dissociation constant
RKO = assay: Antiproliferative activity against human TP53 mutant RKO cells assessed as cell growth inhibition incubated for 96 hrs by crystal violet staining
[6] = Antiproliferative activity against human HBL1 cells assessed as cell growth inhibition incubated for 96 hrs by MTS assay; format: functional, cell-based; details: HBL1, 96 h
[7] = Oral bioavailability in male Wistar rat plasma at 0.5 mg/kg measured after 24 hrs by LC/-MS/MS analysis; format: ADME, organism-based
SiHa = assay: Antiproliferative activity against human SiHa cells assessed as cell growth inhibition incubated for 96 hrs by crystal violet staining
MDA-MB-231 = assay: Antiproliferative activity against human MDA-MB-231 cells assessed as cell growth inhibition incubated for 96 hrs by MTS assay; format: functional, cell-based; details: MDA-MB-231, 96 h
[8] = Oral bioavailability in female NMRI mouse plasma at 1 mg/kg measured after 24 hrs by LC/-MS/MS analysis
[9] = target: Mitogen-activated protein kinase 8 (Homo sapiens, UniProt P45983); assay: Binding affinity to JNK1 (unknown origin) assessed as dissociation constant
NCI-H647 = assay: Antiproliferative activity against human NCI-H647 cells assessed as cell growth inhibition incubated for 96 hrs by MTS assay; format: functional, cell-based; details: NCI-H647, 96 h
[10] = Cmax in male Wistar rat plasma at 0.5 mg/kg, po measured after 24 hrs by LC/-MS/MS analysis; format: ADME, organism-based
Outline: as §1

LAPC4 = assay: Antiproliferative activity against human LAPC4 cells assessed as cell growth inhibition incubated for 96 hrs by MTS assay; format: functional, cell-based; details: LAPC4, 96 h
[11] = Half life in male Wistar rat plasma at 0.5 mg/kg, iv measured after 24 hrs by LC/-MS/MS analysis; format: ADME, organism-based
NCI-H292 = assay: Antiproliferative activity against human NCI-H292 cells assessed as cell growth inhibition incubated for 96 hrs by crystal violet staining; details: NCI-H292, 96 h
Calu-6 = assay: Antiproliferative activity against human Calu-6 cells assessed as cell growth inhibition incubated for 96 hrs by crystal violet staining; details: Calu-6, 96 h
A673 = assay: Antiproliferative activity against human A673 cells assessed as cell growth inhibition incubated for 96 hrs by MTS assay; format: functional, cell-based; details: A673, 96 h

Mitogen-activated protein kinase 8, sequence (P45983 whole entry): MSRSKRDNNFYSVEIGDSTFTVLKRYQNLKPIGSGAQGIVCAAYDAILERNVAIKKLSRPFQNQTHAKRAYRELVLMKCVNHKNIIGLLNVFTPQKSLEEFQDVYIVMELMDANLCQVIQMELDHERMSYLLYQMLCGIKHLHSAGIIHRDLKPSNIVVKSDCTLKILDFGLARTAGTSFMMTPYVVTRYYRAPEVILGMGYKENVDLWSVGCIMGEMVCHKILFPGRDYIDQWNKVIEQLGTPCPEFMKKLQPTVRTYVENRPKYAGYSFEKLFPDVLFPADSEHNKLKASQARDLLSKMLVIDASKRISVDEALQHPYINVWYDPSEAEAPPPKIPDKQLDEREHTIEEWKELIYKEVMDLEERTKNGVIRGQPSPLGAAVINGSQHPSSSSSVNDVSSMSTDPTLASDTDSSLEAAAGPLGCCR
Phosphatidylinositol 5-phosphate 4-kinase type-2 gamma, sequence (Q8TBX8 whole entry): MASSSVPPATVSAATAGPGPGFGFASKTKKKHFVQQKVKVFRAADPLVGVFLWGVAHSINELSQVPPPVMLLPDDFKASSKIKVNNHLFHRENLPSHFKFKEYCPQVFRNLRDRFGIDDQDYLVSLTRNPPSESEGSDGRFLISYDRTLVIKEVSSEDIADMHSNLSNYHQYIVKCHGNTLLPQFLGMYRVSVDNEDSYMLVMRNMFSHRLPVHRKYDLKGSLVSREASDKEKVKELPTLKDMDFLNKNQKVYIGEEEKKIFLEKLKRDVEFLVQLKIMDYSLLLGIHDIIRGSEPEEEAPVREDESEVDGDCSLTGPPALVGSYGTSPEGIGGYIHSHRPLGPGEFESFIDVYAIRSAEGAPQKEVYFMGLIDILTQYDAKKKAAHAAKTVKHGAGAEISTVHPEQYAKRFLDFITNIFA
Mitogen-activated protein kinase 10, sequence (P53779 whole entry): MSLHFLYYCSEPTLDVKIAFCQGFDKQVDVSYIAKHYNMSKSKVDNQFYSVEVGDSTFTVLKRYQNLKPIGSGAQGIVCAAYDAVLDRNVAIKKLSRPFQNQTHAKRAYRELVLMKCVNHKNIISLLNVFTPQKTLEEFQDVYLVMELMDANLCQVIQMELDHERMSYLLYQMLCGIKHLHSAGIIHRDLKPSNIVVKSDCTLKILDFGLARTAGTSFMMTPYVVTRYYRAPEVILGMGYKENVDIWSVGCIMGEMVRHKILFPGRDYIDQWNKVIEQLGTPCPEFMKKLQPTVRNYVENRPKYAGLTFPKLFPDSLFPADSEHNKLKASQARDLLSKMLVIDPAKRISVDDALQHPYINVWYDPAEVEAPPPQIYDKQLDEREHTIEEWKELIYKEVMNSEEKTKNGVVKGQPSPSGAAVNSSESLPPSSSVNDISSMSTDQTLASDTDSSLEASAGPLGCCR

## COc1cc(S(C)(=O)=O)ccc1Nc1nc2ccc(-c3ccc(NC(=O)[C@H](C)c4ccc(F)cc4)cc3)cn2n1 [BAY-1161909]
NCI-H2052
  IC50: 96 nM
SNU-16
  IC50: 88 nM
NCI-H2228
  IC50: > 3000 nM
OVCAR-8
  IC50: 190 nM
FaDu
  IC50: 270 nM
OCI-LY19
  IC50: 61 nM
[1]
  IC50: 280 nM
[2]
  Kd: 96 nM
A2780cis
  inhibition: Active
NCI-H23
  IC50: 91 nM
SK-MEL3
  IC50: 53 nM
Granta-519
  IC50: 240 nM
A549
  IC50: 130 nM
RPMI-7951
  IC50: 280 nM
[3]
  Tmax: 4 h
IGROV-1
  IC50: 240 nM
LoVo
  IC50: 95 nM
[4]
  clearance: 3.17 mL/min/kg
A2780
  IC50: 69 nM
MIA PaCa-2
  IC50: 1000 nM
HT-1376
  IC50: 3000 nM
RD
  IC50: 260 nM
[5]
  Kd: 280 nM
RKO
  IC50: 48 nM
[6]
  IC50: 110 nM
[7]
  bioavailability: 49%
SiHa
  IC50: 610 nM
MDA-MB-231
  IC50: 110 nM
[8]
  bioavailability: 59%
[9]
  Kd: 240 nM
NCI-H647
  IC50: 570 nM
[10]
  Cmax: 110 ng/mL
LAPC4
  IC50: 130 nM
[11]
  half-life: 14 h
NCI-H292
  IC50: 190 nM
Calu-6
  IC50: > 3000 nM
A673
  IC50: 93 nM

Source: ChEMBL document CHEMBL5678814, “Novel Mps1 Kinase Inhibitors with Potent Antitumor Activity” (Mol Cancer Ther, 2016)
